Source: article PMC7007330 (Molecular microbiology, 2019)
“Also recorded” adds a separate entry of the source. Where two headings read alike, the source gives them in different places.

Tests used:
[1] = test system: wild-type Chlamydia trachomatis L2; assay: Growth curves with chemical inhibitors; assay type: cell-based; conditions: L929 cells; HQNO 1 μM, BKA 0.25 μM added at infection; 0-72 hpi
RsbU* mutant = assay: Immunofluorescence microscopy of infected L929 cells, RsbU* mutant; assay type: cell-based, Chlamydia trachomatis; conditions: 24 and 72 hours
Procedure, shortened: (§1)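 L929 monolayers were grown to confluency on slides and infected with wild-type C. trachomatis L2 or RsbU* mutant. HQNO or BKA was added immediately after infection where indicated. At 24 and 72 hpi, cells were fixed in 100% methanol (10 min, RT), washed with HBSS then PBS, and stained with MicroTrack reagent (1:40 in PBS, 1 h 50 min, RT). Nuclei were stained with DAPI (10 min, RT, dark) and samples mounted in antifade. Imaging was by spinning-disk confocal at 150X, 7 Z-stacks, maximum projection.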

ATP translocases = conditions: cited from earlier work
[2] = test system: wild-type C. trachomatis L2; assay: Immunofluorescence microscopy of infected L929 cells, wild-type; assay type: cell-based, Chlamydia trachomatis
Procedure, shortened: as §1

[3] = test system: wild-type C. trachomatis L2; assay: Progeny assay; assay type: cell-based, Chlamydia trachomatis; conditions: L929 cells; BKA 0.25 μM, HQNO 1 μM; 36 hpi then passaged
Procedure, shortened: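 L929 cells were infected with C. trachomatis L2 wild-type or RsbU* strains, with BKA (0.25 μM) and HQNO (1 μM) added at infection where indicated. At 36 hpi, wells were either fixed and stained with MicroTrack reagent, or water-lysed and passaged onto fresh host monolayers, then fixed and stained 36 h later. IFUs were counted, and fold change was taken as post-passage IFUs relative to first-36 h IFUs.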

[4] = test system: sodium-dependent NADH dehydrogenase; conditions: low concentrations (1 μM); cited from earlier work
[5] = test system: RsbU* mutant strain of C. trachomatis L2; assay: Growth curves with chemical inhibitors; assay type: cell-based, Chlamydia trachomatis; conditions: L929 cells; HQNO 1 μM added at infection
WT RsbU45–313 = WT RsbU45–313 (Chlamydia trachomatis, UniProt A0A0H3MDU0); assay type: binding; conditions: for SPR dose-dependent binding curves: Figure S3; for binding in initial SPR screening: ligands at 100 μM and 1 mM
RsbU45–313 [6] = biological target: T1, RsbU45–313 (Chlamydia trachomatis, UniProt A0A0H3MDU0); assay: biochemical; assay type: binding
RsbU45–313 R134A = biological target: T2, RsbU45–313 R134A (Chlamydia trachomatis, UniProt A0A0H3MDU0, R134A); assay: Surface plasmon resonance, R134A variant; assay type: binding; conditions: read-out: KD (estimated, steady state affinity), SPR, PBS
T2 sequence (A0A0H3MDU0 45-313 R134A): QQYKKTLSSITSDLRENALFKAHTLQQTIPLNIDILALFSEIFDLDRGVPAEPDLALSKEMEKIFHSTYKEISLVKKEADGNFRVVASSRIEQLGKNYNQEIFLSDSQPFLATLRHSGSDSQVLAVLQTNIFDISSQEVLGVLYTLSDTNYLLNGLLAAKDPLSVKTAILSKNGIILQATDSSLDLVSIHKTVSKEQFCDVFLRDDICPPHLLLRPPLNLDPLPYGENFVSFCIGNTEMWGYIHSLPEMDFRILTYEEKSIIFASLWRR

RsbU45–313 [7] = biological target: T1, RsbU45–313; assay: Differential scanning fluorimetry; assay type: binding
RsbU45–313 Q137A = biological target: T3, RsbU45–313 Q137A (Chlamydia trachomatis, UniProt A0A0H3MDU0, Q137A); assay: Surface plasmon resonance, Q137A variant; assay type: binding; conditions: read-out: KD (estimated, steady state affinity), SPR, PBS
T3 sequence (A0A0H3MDU0 45-313 Q137A): T2 sequence (A0A0H3MDU0 45-313 R134A)

RsbU45–313 K140A = biological target: T4, RsbU45–313 K140A (Chlamydia trachomatis, UniProt A0A0H3MDU0, K140A); assay: Surface plasmon resonance, K140A variant; assay type: binding; conditions: read-out: KD (estimated, steady state affinity), SPR, PBS
T4 sequence (A0A0H3MDU0 45-313 K140A): T2 sequence (A0A0H3MDU0 45-313 R134A)

RsbU45–313 K140A/R134A = biological target: T5, RsbU45–313 K140A/R134A (Chlamydia trachomatis, UniProt A0A0H3MDU0, K140A/R134A); assay: Surface plasmon resonance, K140A/R134A variant; assay type: binding; conditions: read-out: KD (estimated, steady state affinity), SPR, PBS
T5 sequence (A0A0H3MDU0 45-313 R134A/K140A): T2 sequence (A0A0H3MDU0 45-313 R134A)

[8] = 5 mM and 10 mM ligand, 10 μM RsbU45–313

CO[C@H](C/C=C\C=C\CC/C=C/C[C@H](C)/C=C/C(=C\C(=O)O)CC(=O)O)/C(C)=C\C=C(/C)C(=O)O [BKA, bongkrekic acid]
growth of wild-type Chlamydia (secY vs rpp30 genome copies) [1]: decrease in the growth of wild-type Chlamydia | levels of RsbU* Chlamydia or their dispersion within the host cell (RsbU* mutant): appeared to have no effect | inhibition of ATP translocases (ATP translocases): inhibit ATP translocases | morphology by confocal microscopy ([2]; 24 and 72 hours): No obvious morphological abnormalities | progeny production (IFUs) [3]: decrease in IFUs produced

CCCCCCCc1cc(O)c2ccccc2[n+]1[O-] [HQNO, 2-heptyl-4-hydrosyquinoline N-oxide]
inhibition of sodium-dependent NADH dehydrogenase [4]: selectively inhibit | growth of wild-type Chlamydia (secY vs rpp30 genome copies) [1]: not statistically different from the RsbU* mutant growth at any time point; also recorded: marked reduction in growth | levels of RsbU* Chlamydia or their dispersion within the host cell (RsbU* mutant): appeared to have no effect | inclusion morphology by confocal microscopy ([2]; 24 hours post-infection): formed smaller inclusions and appear to contain fewer EBs | inclusion morphology by confocal microscopy ([2]; 72 hours post-infection): inclusions that were grossly under-full | growth of RsbU* mutant (secY vs rpp30 genome copies) [5]: does not have an additive effect on the growth defect | progeny production (IFUs) [3]: decrease in the number of IFUs produced compared to the initial infection

O=C(O)CCC(=O)C(=O)O [alpha-ketoglutarate]
SPR dose-dependent binding curves (WT RsbU45–313): show dose-dependent binding | binding in initial SPR screening (WT RsbU45–313): binding was only observed | Kd (WT RsbU45–313; read-out: KD (estimated, steady state affinity), SPR, WT RsbU45–313, PBS): 419 µM | Kd (RsbU45–313 [6]; read-out: KD (ITC), single trial, 30 μM protein, PBS, data not shown): 25.8 µM | Kd (RsbU45–313 R134A): 526 µM | DSF temperature shift (RsbU45–313 [7]; [8]): Significant stabilizing temperature shifts | Kd (RsbU45–313 Q137A): 548 µM | Kd (RsbU45–313 K140A): 597 µM | Kd (RsbU45–313 K140A/R134A): 558 µM

O=C(O)CC(O)C(=O)O (stereo not shown) [malate]
SPR dose-dependent binding curves (WT RsbU45–313): show dose-dependent binding | binding in initial SPR screening (WT RsbU45–313): binding was only observed | Kd (RsbU45–313 [6]): 22 µM | DSF temperature shift (RsbU45–313 [7]; [8]): Significant stabilizing temperature shifts

O=C(O)CC(=O)O [malonate]
SPR dose-dependent binding curves (WT RsbU45–313): do not appear to be binding

O=C(O)CC(=O)C(=O)O [oxaloacetate]
SPR dose-dependent binding curves (WT RsbU45–313): show dose-dependent binding | binding in initial SPR screening (WT RsbU45–313): binding was only observed | Kd (RsbU45–313 [6]): 55.5 µM | DSF temperature shift (RsbU45–313 [7]; highest ligand concentration tested, only in one of two biological replicates): significant positive temperature shift

O=C(O)CCC(=O)O [succinate]
SPR dose-dependent binding curves (WT RsbU45–313): do not appear to be binding
